From ChEMBL document CHEMBL3992530, “Polar aromatic periphery increases agonist potency of spirocyclic free fatty acid receptor (GPR40) agonists inspired by LY2881835” (Eur J Med Chem, 2017) come the findings set out here.

Series [1] has as its target T1, Free fatty acid receptor 1 (Homo sapiens, UniProt O14842). The series is described as follows: Agonist activity at human GPR40 expressed in CHO cells assessed as increase in intracellular calcium flux by Fluo-8 dye based FLIPR assay. It counts as functional, cell-based. Put shortly:
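Stable CHO-GPR40 line (human receptor), seeded at 12,500 cells/well 24 h before assay. Cells were loaded 1 h with Fluo-8 calcium dye and read on FLIPR Tetra. Agonist response was taken as the maximum fluorescence change over baseline. Dose-response testing gave EC50 from fitted concentration-response curves, with GW9508 run alongside as positive control.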

In series [2] the target is T1, Free fatty acid receptor 1. The series is described as follows: Agonist activity at human GPR40 expressed in CHO cells assessed as increase in intracellular calcium flux at 5 uM by Fluo-8 dye based FLIPR assay relative to GW9508. It counts as functional, cell-based. A general note: A change in cytosolic calcium serves as a functional read-out for many receptors and channels.

Series [3] is described as follows: Intrinsic clearance in Balb/c mouse liver microsomes at 2 uM in presence of NADPH by HPLC-MS analysis. It counts as ADME, microsome. Put shortly: (§1)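 Microsomes from pooled (50) perfused livers of male BALB/c mice, 0.42 mg protein/mL, in 100 mM K-phosphate pH 7.4 with MgCl2 3.3 mM, NADPH 3 mM, G6P 5.3 mM and G6PDH 0.67 U/ml. Compound was 2 μM (1.6% solvent) at 37°C, sampled at five points over 40 min in duplicate. Reactions were quenched with acetonitrile and analysed by HPLC-MS/MS. kel came from ln(AUC) vs time, T1/2 = 0.693/kel, and CLint was scaled per mg microsomes.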
On the technique in general: Liver microsomes are a subcellular fraction often used to study metabolism.

Series [4] concerns the target T2, Free fatty acid receptor 2 (Homo sapiens, UniProt O15552).
T2 sequence (O15552 whole entry): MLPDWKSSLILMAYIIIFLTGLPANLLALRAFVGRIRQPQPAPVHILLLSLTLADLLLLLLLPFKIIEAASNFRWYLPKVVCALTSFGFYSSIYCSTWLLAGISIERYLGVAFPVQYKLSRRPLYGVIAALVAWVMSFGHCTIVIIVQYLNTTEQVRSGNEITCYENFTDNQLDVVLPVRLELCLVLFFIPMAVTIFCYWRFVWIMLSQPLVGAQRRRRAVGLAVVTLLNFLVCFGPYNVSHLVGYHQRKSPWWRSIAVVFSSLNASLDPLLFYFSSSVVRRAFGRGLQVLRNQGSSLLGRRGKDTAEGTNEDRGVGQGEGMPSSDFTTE
Briefly: Agonist activity at human FFA2 receptor expressed in CHO cells assessed as increase in intracellular calcium flux by Fluo-8 dye based FLIPR assay. It counts as functional, cell-based. Put shortly: (§2)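 Separate CHO lines stably expressing GPR41, GPR43 or GPR120 (from ECACC) were used for specificity screening in the same format as the FFA1 assay. Cells were plated at 12,500/well 24 h ahead, loaded 1 h with Fluo-8 calcium dye, and read on a FLIPR Tetra. Response was taken as the maximum fluorescence change over baseline.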

Series [5] can be described thus: Kinetic aqueous solubility of the compound in PBS buffer […] at pH 7.4 by UV-Visible spectrophotometric analysis. Particulars: read-out: Kinetic_solubility. It counts as physicochemical. Put shortly: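 Kinetic solubility: a 40 mM DMSO stock was diluted to a nominal 800 μM in duplicate in PBS (138 mM NaCl, 2.7 mM KCl, 10 mM K-phosphate, pH 7.4, 2% final DMSO). Samples were shaken 2 h at 25°C and then filtered. Filtrates were diluted 2-fold in methanol and quantified by UV scan (200-550 nm) against 0, 200 and 400 μM calibrants in 50% methanol/PBS. Values average n = 4.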

Series [6] deals with T3, Free fatty acid receptor 3 (Homo sapiens, UniProt O14843).
T3 sequence (O14843 whole entry): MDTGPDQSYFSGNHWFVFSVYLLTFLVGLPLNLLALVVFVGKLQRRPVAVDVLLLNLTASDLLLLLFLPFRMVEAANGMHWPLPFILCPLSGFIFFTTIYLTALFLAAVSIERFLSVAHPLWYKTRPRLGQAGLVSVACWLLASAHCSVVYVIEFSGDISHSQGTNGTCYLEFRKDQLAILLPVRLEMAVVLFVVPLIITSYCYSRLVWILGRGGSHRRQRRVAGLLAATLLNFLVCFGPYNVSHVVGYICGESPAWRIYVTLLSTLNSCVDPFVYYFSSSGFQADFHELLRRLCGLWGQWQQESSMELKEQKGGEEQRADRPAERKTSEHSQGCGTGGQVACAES
Briefly: Agonist activity at human FFA3 receptor expressed in CHO cells assessed as increase in intracellular calcium flux by Fluo-8 dye based FLIPR assay. It counts as functional, cell-based. Put shortly: as §2

The target of series [7] is T4, Free fatty acid receptor 4 (Homo sapiens, UniProt Q5NUL3).
T4 sequence (Q5NUL3 whole entry): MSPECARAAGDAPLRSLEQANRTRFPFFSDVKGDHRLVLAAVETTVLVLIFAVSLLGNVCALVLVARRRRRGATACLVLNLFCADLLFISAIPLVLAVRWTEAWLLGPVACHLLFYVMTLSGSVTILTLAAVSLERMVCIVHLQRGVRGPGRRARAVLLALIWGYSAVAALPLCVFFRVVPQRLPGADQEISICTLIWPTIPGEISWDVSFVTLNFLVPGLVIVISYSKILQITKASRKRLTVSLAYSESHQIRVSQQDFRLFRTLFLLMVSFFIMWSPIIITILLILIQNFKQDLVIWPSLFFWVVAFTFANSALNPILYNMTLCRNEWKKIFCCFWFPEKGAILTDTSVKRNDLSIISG
Briefly: Agonist activity at human GPR120 expressed in CHO cells assessed as increase in intracellular calcium flux by Fluo-8 dye based FLIPR assay. It counts as functional, cell-based. Put shortly: as §2

Series [8] in a line: Apparent permeability from apical to basolateral direction in human Caco2 cells at 10 uM after 2 hrs by HPLC-MS analysis. It counts as ADME, cell-based. Particulars: Caco-2. Put shortly:
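Caco-2 cells were grown to 70–80% confluence, then seeded at 1x10⁵ cells/well on 24-well semipermeable inserts and washed twice with PBS. Compound was 10 μM in HBSS with 5,6 mM glucose and 10 mM HEPES, pH 7.4, applied apically in duplicate for 2 h at 37 °C. Receiver concentrations were measured by HPLC-MS, and Papp was computed from acceptor volume, insert area, time and acceptor/initial donor concentration.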
On the technique in general: Caco-2 monolayers are a common model of the intestinal barrier.

Series [9] in a line: Half life in Balb/c mouse liver microsomes at 2 uM in presence of NADPH by HPLC-MS analysis. It counts as ADME, microsome. Put shortly: as §1

T1 sequence (O14842 whole entry): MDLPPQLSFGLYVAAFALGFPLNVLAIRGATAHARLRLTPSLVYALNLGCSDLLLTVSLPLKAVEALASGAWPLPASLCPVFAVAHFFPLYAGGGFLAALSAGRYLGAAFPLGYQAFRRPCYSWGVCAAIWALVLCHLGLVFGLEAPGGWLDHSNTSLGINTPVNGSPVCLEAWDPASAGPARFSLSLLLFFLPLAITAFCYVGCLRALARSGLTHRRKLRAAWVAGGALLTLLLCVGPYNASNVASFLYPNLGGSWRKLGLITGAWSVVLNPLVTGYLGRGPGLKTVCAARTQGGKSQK

As to `O=C(O)CCc1ccc(OCc2ccc(CN3CCC4(CCCCO4)CC3)cc2)cc1`, the EC50 in series [1] is more than 20000 nM.

With `O=C(O)CCc1ccc(OCc2ccc(CN3CCC4(CC3)CC(CCOc3ncnc5c3CCC5)CCO4)cc2)cc1` (stereo not given), in series [1], the half-maximal effective concentration (EC50) turned out to be 1260 nM. The %max in series [2] stood at 78.4%.

Consider `O=C(O)CCc1ccc(OCc2ccc(CN3CCC4(CC3)CC(CCOc3nc(C5CC5)nc5c3CCC5)CCO4)cc2)cc1` (stereo not given), for which the EC50 in series [1] amounted to 1210 nM. Further, in series [2], the %max was determined as 60.5%.

For `O=C(O)CCc1ccc(OCc2ccc(CN3CCC4(CC3)CC(CCOc3ncccn3)CCO4)cc2)cc1` (stereo not given), the EC50 in [1] stood at 3870 nM. The %max in series [2] worked out at 54.5%.

Regarding `Cc1cnc(C)c(OCCC2CCOC3(CCN(Cc4ccc(COc5ccc(CCC(=O)O)cc5)cc4)CC3)C2)n1` (stereo not given), the EC50 in series [1] is 1140 nM. In addition, in series [2], the %max was found to be 80.2%.

Turning to `O=C(O)CCc1ccc(OCc2ccc(CN3CCC4(CC3)CC(CCOc3cnccn3)CCO4)cc2)cc1` (stereo not given), the 50% effective concentration (EC50) in [1] is 1480 nM. Also, the %max in series [2] turned out to be 83.5%.

For the molecule `O=C(O)CCc1ccc(OCc2ccc(CN3CCC4(CC3)CC(CCOc3ccc(F)cc3)CCO4)cc2)cc1` (stereo not given), in series [1], the concentration for a half-maximal effect (EC50) turned out to be 2060 nM. For the same molecule, the %max in series [2] amounted to 55%.

For the molecule `O=C(O)CCc1ccc(OCc2ccc(CN3CCC4(CC3)CC(CCOc3ccc5ccccc5n3)CCO4)cc2)cc1` (stereo not given), the EC50 in series [1] came out at 2360 nM. Also, the %max in series [2] was found to be 83.4%.

In the case of `Cc1nccnc1OCCC1CCOC2(CCN(Cc3ccc(COc4ccc(CCC(=O)O)cc4)cc3)CC2)C1` (stereo not given), the half-maximal effective concentration (EC50) in series [1] was found to be 1270 nM. Further, the %max in series [2] is 105%.

As to `Cc1cccc(OCCC2CCOC3(CCN(Cc4ccc(COc5ccc(CCC(=O)O)cc5)cc4)CC3)C2)n1.Cl.Cl` (stereo not given), in series [3], the CL int at 2 µM was 72.8 µL/min/mg. The EC50 in series [4] was more than 10000 nM; in series [1], 260 nM; in [6], more than 10000 nM; in series [7], more than 10000 nM. Besides, the solubility kinetic in series [5] came out at 228 µM. Besides, in [8], the apical-to-basolateral permeability (Papp A→B) at 2 h, 10 µM came to 7.3 ×10⁻⁶ cm/s. Besides, the half-life at 2 µM in [9] amounted to 22.9 min. Also, in [2], the %max was found to be 100%.

For `Cc1ccnc(OCCC2CCOC3(CCN(Cc4ccc(COc5ccc(CCC(=O)O)cc5)cc4)CC3)C2)c1` (stereo not given), the 50% effective concentration (EC50) in [1] came out at 1110 nM. The %max in series [2] worked out at 110%.

Consider `O=C(O)CCc1ccc(OCc2ccc(CN3CCC4(CC3)CC(Oc3ccccn3)CCO4)cc2)cc1` (stereo not given), for which the concentration giving a half-maximal response (EC50) in [1] was determined as 900 nM.

`O=C(O)CCc1ccc(OCc2ccc(CN3CCC4(CC3)CC(CCOc3cccnc3)CCO4)cc2)cc1` (stereo not given): in [1], the EC50 stood at 2560 nM. In addition, in series [2], the %max was 61.7%.

In the case of `O=C(O)CCc1ccc(OCc2ccc(CN3CCC4(CC3)CC(CCOc3ccncc3)CCO4)cc2)cc1` (stereo not given), the EC50 in series [1] came out at 6100 nM. For the same molecule, the %max in series [2] is 48.5%.

`O=C(O)CCc1ccc(OCc2ccc(CN3CCC4(CC3)CC(CCOc3ccc(C(F)(F)F)cn3)CCO4)cc2)cc1` (stereo not given): in series [1], the EC50 was 33500 nM. In addition, in [2], the %max came out at 79.2%.

What is called EC50 is the concentration needed to bring the measured effect to its halfway point. In general, Papp A→B refers to how fast a substance crosses the layer from the apical side. By half-life is commonly meant how long it takes for the measured level to halve.
